TAAR1 antagonist = human TAAR1 antagonists, primary screen, Fluo-8 calcium fluorescence, CHO RD-HGA16 cells | antagonist | inhibition, % at 3 µM | 360,000 tested, 1.5% active;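 active = inhibition above a per-plate cutoff, the mean inhibition of test compounds on that plate plus 3 SD, cut at about 49% in these data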;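 note: 0% = DMSO plus EC80 beta-PEA response and 100% = DMSO alone without agonist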
Target sequence (Q96RJ0 whole entry, looked up): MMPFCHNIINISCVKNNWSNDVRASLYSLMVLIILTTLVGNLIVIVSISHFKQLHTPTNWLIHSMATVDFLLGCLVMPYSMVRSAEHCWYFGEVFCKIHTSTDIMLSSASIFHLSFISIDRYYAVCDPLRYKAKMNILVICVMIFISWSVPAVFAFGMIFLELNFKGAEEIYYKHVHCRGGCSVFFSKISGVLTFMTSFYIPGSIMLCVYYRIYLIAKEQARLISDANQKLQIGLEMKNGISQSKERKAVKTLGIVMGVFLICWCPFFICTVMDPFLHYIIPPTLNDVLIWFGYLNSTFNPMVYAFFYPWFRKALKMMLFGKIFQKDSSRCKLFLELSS
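Test system – hTAAR1-expressing CHO RD-HGA16 cells, Gα16-coupled · Also added – β-PEA at EC80 concentration, post-compound challenge · Compound – 3 µM, single point · Incubation – dye loading 75 min at 37 °C, then 30 min room temperature · Measured by – Fluo-8 intracellular calcium dye fluorescence, real-time kinetic reads · Benchmarks – vehicle and agonist controls · Replicates – singlicate, one well per test compound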
CHO parental Ca = ATP-evoked calcium signal inhibitors, parental CHO, primary screen, counter-screen for OX1R antagonist project, cell-based, fluorescence, Fluo-8 calcium dye; parental CHO-K1, ATP-induced calcium, Fluo-8 fluorescence; inhibition, % at 5.6 µM; 330,000 tested, 0.63% active; AID 463079, 2010;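 active = inhibition above that plate's mean sample inhibition plus 3 SD, cut at about 26% in these data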;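 note: 0% = ATP-challenged DMSO wells and 100% = DMSO wells without ATP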
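Material – parental CHO cells · Reagent – ATP stimulus · Compound – single nominal dose of 5.6 µM per compound · Detection – Fluo-8 fluorescence · Read-out basis – percent inhibition of calcium signal · Controls – ATP-challenged DMSO wells low, unchallenged DMSO wells high · Repeats – no replicates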
OX1R antag-1 = antagonists of human orexin 1 receptor (OX1R); inhibition, % at 6.6 µM; 330,000 tested, 1.8% active; OX1R-expressing cells, FRET antagonist read-out; Orexin/Hypocretin receptor type 1 (Homo sapiens), O43613; in the data active = inhibition mostly above about 38%, no sharp cut-off; inactive = mostly below about 40%;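 note: 0% = agonist challenge alone and 100% = reference antagonist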
TAAR1 agonist = human TAAR1 agonists, primary screen, Fluo-8 calcium fluorescence, CHO RD-HGA16 cells. activation, % at 3 µM. AID 624467, 2012. 360,000 tested, 0.99% active. Trace amine-associated receptor 1 (Homo sapiens), Q96RJ0. vehicle wells 0%, saturating PEA agonist 100%;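 active = activation above the mean activation of all test compounds in the run plus 3 SD, cut at about 38% in these data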
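Repeats: no replicates (n 1) | Material: CHO-derived RD-HGA16 cells with stable Gα16 and human TAAR1 | Technique: Kinetic Fluo-8 calcium fluorescence | Schedule: 17-24 h seeding, 75 min 37 °C dye, 30 min RT | Evaluation: % activation from peak over basal fluorescence ratio, DMSO-to-PEA scaled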
OX1R antag-2 = OX1R (HCRTR1) antagonists, primary screen, fluorescence, CHO/OX1R cells, Fluo-8 calcium, orexin A. Orexin/Hypocretin receptor type 1 (Homo sapiens), O43613. Fluo-8 calcium fluorescence. inhibition, % at 5 µM. 330,000 tested, 0.43% active. AID 434989, 2010;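 active = inhibition above its plate's threshold, mean inhibition of all tested compounds on the plate plus 3 SD, cut at about 37% in these data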;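 note: 0% = orexin A challenge wells and 100% = SB-334867-A antagonist wells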
* = called active by the depositor; . = not tested or not shown. Hits are enriched below; roughly 4% of the tested compounds scored in any of these assays.

SMILES | TAAR1 antagonist | CHO parental Ca | OX1R antag-1 | TAAR1 agonist | OX1R antag-2
CCCCOc1ccc(S(=O)(=O)NC(=O)C2(C)CCN2C(=O)c2cccc(F)c2)cc1 (stereo not drawn) | -25 | . | . | 6 | .
CC[C@@]1(c2ccccc2OC)ON(c2ccccc2C(F)(F)F)C1=O | 26 | -23 | 18 | 16 | 20
CN(Cc1ccccc1)C(=O)CCn1c(=O)oc2ccccc21 | -8 | -5 | 5 | 1 | -9
COC(=O)c1ccc(COC(=O)c2[nH]c(C)c(C(C)=O)c2C)o1 | 12 | 38* | 45 | 11 | 11
COc1cccc(NC(=S)N2CCc3cc(OC)c(OC)cc3C2)c1 | -27 | -3 | 4 | 2 | -17
O=C(NCCN1CCC(n2c(=O)[nH]c3ccccc32)CC1)c1cccc2c1-c1ccccc1C2=O | 59* | . | . | 10 | .
COc1cc(-c2cc(C(=O)Nc3ccc(S(=O)(=O)NCc4ccco4)cc3)c3ccccc3n2)cc(OC)c1OC | 57* | 21 | 15 | 22 | 16
CCc1c2c(nc3ccc(OC(=O)N4CCC(N5CCCCC5)CC4)cc13)-c1cc3c(c(=O)n1C2)COC(=O)[C@]3(O)CC | -1 | -5 | 53* | 0 | -25
CCCCOCC1CN(CCCC)S(=O)(=O)c2c(cccc2Sc2ccc(SC)cc2)O1 (stereo not drawn) | -31 | . | . | 1 | .
O=c1[nH]c2c(Br)cnc([N+](=O)[O-])c2[nH]1 | -21 | -7 | 43* | -1 | -10
COC(=O)CCC(=O)OC1(C)C(=O)C=C2C=C(C3CC3)N(Cc3ccccc3)C=C2C1=O (stereo not drawn) | 5 | -3 | 76* | 7 | -22
COc1ccc(CNC(=O)Nc2nc(C(N)Cc3ccc(C(F)(F)F)cc3)cs2)cc1 (stereo not drawn) | 49* | . | . | 44* | .
CCC(C)(C)NC(=O)C(c1cccs1)N(C(=O)c1ccn[nH]1)c1ccccc1 (stereo not drawn) | 1 | -21 | 7 | 3 | 0
Cc1ccsc1/C=C1\Oc2cc(O)ccc2C1=O | 7 | . | . | 9 | .
Cc1nn(-c2ccccc2)nc1C(=O)Nc1cccc(C(=O)NC2CC2)c1 | 60* | . | . | 11 | .
O=C(NCC1CCN(C(=O)C(=O)c2cccs2)CC1)c1ccc2c(c1)OCO2 | -10 | . | . | 0 | .
O=C(N/N=C/c1ccc(Cl)c([N+](=O)[O-])c1)c1cnccn1 | -12 | -12 | 57* | 2 | -10
N#Cc1c(-c2ccccc2)nc(-c2ccccc2)[nH]c1=O | -19 | -16 | 20 | 6 | -13
COc1ccc(-c2cc(C(=O)N3CCN(c4ccccc4O)CC3)c3ccccc3n2)cc1 | 62* | -2 | -6 | 20 | 4
Cc1nn2c(CN(C(=O)COc3ccccc3)c3ccccc3)nnc2c2ccccc12 | 4 | -10 | 62* | 1 | 0
O=C(c1ccc([N+](=O)[O-])o1)N1CCc2ccccc21 | -4 | -11 | 42* | 1 | -16
COc1ccc2[nH]c3c(c2c1)CCn1c-3nc2ccccc2c1=O | . | -7 | 47* | . | 9
CCOC(=O)c1sc(NC(=O)Nc2ccc(F)cc2)nc1C | 62* | 14 | 37 | 10 | 17
CCN(CC)S(=O)(=O)c1ccc(N2CCN(C)CC2)c(NC(=O)c2cc(=O)c3ccccc3o2)c1 | 3 | -21 | 5 | -2 | -27
CCOc1ccccc1N(CC(=O)NCc1ccncc1)S(=O)(=O)c1ccccc1 | 14 | -22 | 13 | 6 | -31
SMILES | TAAR1 antagonist | CHO parental Ca | OX1R antag-1 | TAAR1 agonist | OX1R antag-2
O=C(COc1ccccc1)Nc1nc(-c2ccc(S(=O)(=O)N3CCOCC3)cc2)cs1 | 55* | 3 | 41 | 20 | 0
COc1ccc([C@H]2CC(=O)C=C(c3cccc(OC)c3OC)C2)cc1OC | 52* | -5 | 18 | 14 | -5
c1ccc(CCNc2ncnc3scc(C4COc5ccccc5O4)c23)cc1 (stereo not drawn) | 71* | 51* | 17 | 18 | 17
Cc1ccc2sc(N(CCCN(C)C)C(=O)c3ccc(S(=O)(=O)N(C)Cc4ccccc4)cc3)nc2c1C | 45 | 16 | 9 | 24 | -6
CC1(C(=O)NCCc2c[nH]c3ccccc23)CCN1CC1CCCCC1 (stereo not drawn) | -20 | . | . | 1 | .
Cc1cccc(N2CCN(C(=O)CCCn3c(=O)[nH]c4ccsc4c3=O)CC2C)c1 (stereo not drawn) | 47 | -11 | 11 | 11 | -23
O=C(Nc1ccc2c(c1)OCCO2)Nc1ccc2c(c1)OCO2 | 3 | -4 | 12 | 1 | -13
C/C(CCc1ccco1)=N/NC(=O)CCC(=O)Nc1ccc(Br)cc1 | -5 | 2 | 16 | 11 | -3
OCCN(CCO)c1ccc2ccccc2c1 | 11 | -6 | 21 | 2 | -4
Cc1ccc(C)c(C(O)c2ncc(-c3ccc(C(F)(F)F)cc3)[nH]2)c1 (stereo not drawn) | 49* | . | . | 22 | .
COc1ccc(NS(=O)(=O)c2ccc(S(=O)(=O)N3CCCC3)cc2)cc1 | 19 | 40* | 17 | 30 | 14
O=C(Nc1cccc(Cl)c1)c1csc([C@H]2C[C@H](O)[C@@H](CO)O2)n1 | -6 | . | . | 6 | .
COc1ccc(CNn2c(-c3cccs3)nc3ccccc3c2=O)cc1OC | 51* | -14 | 32 | 13 | -27
Cc1ccc(C(OCC(O)CNCc2ccc(F)cc2)c2ccccc2)cc1 (stereo not drawn) | 32 | 4 | -14 | 40* | -20
Cc1ccc(C(=O)Nc2ccc3c(c2)OCO3)cc1 | 12 | -11 | 10 | 5 | -19
CC1=CC2=NC(=O)/C(=C/c3coc4ccc(Cl)cc4c3=O)C(=N)N2O1 | 27 | 39* | 7 | 43* | 23
O=C(O)[C@H](Cc1ccccc1)NC(=O)[C@H]1O[C@@H](n2ccc(=O)[nH]c2=O)[C@H](O)[C@@H]1O | 4 | . | . | 2 | .
CN1C=Nc2c(ncn2C2CCC(CO)O2)C1O (stereo not drawn) | 11 | . | . | 1 | .
Cc1c(NC(=O)C(C)OC(=O)c2cc(-c3cccc4ccccc34)nc3ccccc23)c(=O)n(-c2ccccc2)n1C (stereo not drawn) | 46 | -17 | 19 | 18 | -22
N#Cc1cc([N+](=O)[O-])ccc1NC(=O)CSc1n[nH]c(=O)n1C1CC1 | -3 | -1 | 33* | 2 | -4
CC(=O)c1c(C)[nH]c(C(=O)OCCCCN2C(=O)c3ccccc3C2=O)c1C | 72* | 75* | 45* | 21 | 63*
CN(Cc1ccccc1)C(=O)c1ccccc1C(=O)OCC(=O)N(Cc1ccccc1)C(C)(C)C | 40 | -20 | 31* | 17 | 31
